Results taken from paper PMC7569488 (Science signaling, 2020).
Numbering of substitutions follows the chain as printed.

Experiments:
MKP3 and MKP1 = conditions: cited from earlier work
MKP5-CD [1] = target: T1, MKP5-CD (Homo sapiens, UniProt Q9Y6W6); experiment: Malachite green phosphatase assay with p38α MAPK phosphopeptide substrate; type: biochemical
T1 sequence (Q9Y6W6 320-467): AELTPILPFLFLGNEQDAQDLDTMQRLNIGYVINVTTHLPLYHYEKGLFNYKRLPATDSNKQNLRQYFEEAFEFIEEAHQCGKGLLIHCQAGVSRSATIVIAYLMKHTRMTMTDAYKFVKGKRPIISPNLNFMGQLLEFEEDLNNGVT

PTP-1B = target: T2, PTP-1B (Homo sapiens, UniProt P18031); experiment: Phosphatase selectivity assay, PTP-1B; type: biochemical
T2 sequence (P18031 1-435): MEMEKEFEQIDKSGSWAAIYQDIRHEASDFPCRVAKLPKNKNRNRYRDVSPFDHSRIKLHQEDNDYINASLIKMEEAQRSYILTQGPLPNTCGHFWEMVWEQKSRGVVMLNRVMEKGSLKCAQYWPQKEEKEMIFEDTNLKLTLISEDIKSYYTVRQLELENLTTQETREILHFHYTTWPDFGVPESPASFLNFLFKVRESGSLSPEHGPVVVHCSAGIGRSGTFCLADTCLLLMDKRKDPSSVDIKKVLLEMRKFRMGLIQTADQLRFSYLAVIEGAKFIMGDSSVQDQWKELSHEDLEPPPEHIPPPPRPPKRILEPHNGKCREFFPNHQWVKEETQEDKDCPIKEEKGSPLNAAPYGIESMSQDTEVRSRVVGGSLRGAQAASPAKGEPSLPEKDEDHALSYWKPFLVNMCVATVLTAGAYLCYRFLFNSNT

MKP3 = experiment: DiFMUP phosphatase assay, MKP3; type: biochemical; conditions: DiFMUP substrate
MKP7 = experiment: p38α MAPK phosphopeptide phosphatase assay, MKP7; type: biochemical; conditions: p38α MAPK phosphopeptide substrate
Summary of the method: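 MKP7-CD (residues 156-301) and MKP5-CD were E. coli-expressed and thrombin-cleaved. Each was assayed with the p38α MAPK diphosphopeptide DDE(Nle)(pT)G(pY)VATR, and released phosphate was detected by malachite green. Activity was normalized to DMSO control and fit to a hyperbolic inhibition equation. The IC50 for MKP7-CD was compared with the IC50 for MKP5-CD.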

MKP5-CD [2] = target: T1, MKP5-CD; experiment: Phosphate sensor steady-state kinetic assay with full-length p38α MAPK substrate; type: biochemical
MKP5-CD [3] = target: T1, MKP5-CD; experiment: DiFMUP steady-state kinetic assay; type: biochemical; conditions: DiFMUP substrate
MKP5-CD [4] = target: T1, MKP5-CD; experiment: Transient stopped-flow kinetic assay with DiFMUP; type: biochemical
MKP5 single mutant M431L = target: T3, MKP5 single mutant M431L (Homo sapiens, UniProt Q9Y6W6, M431L); experiment: Malachite green assay, MKP5 M431L mutant; type: biochemical
T3 sequence (Q9Y6W6 320-467 M431L): T1 sequence (Q9Y6W6 320-467) with M112L

MKP5 single mutant T432D = target: T4, MKP5 single mutant T432D (Homo sapiens, UniProt Q9Y6W6, T432D); experiment: Malachite green assay, MKP5 T432D mutant; type: biochemical
T4 sequence (Q9Y6W6 320-467 T432D): T1 sequence (Q9Y6W6 320-467) with T113D

[5] = target: T5, MKP5 M431L/T432D double mutant (Homo sapiens, UniProt Q9Y6W6, M431L/T432D); experiment: Malachite green assay, MKP5 M431L/T432D double mutant; type: biochemical; conditions: p38α MAPK phosphopeptide
T5 sequence (Q9Y6W6 320-467 M431L/T432D): T1 sequence (Q9Y6W6 320-467) with M112L, T113D

[6] = tested on: MKP5-CD Tyr^435 mutants (alanine, serine, tryptophan); experiment: Binding and inhibition experiments with Tyr435 mutants; type: biochemical, human; conditions: Y435A, Y435S, Y435W
[7] = tested on: MKP5 mutants M431L, T432D and M431L/T432D; experiment: Binding affinity for Met431/Thr432 mutants; set-up: species or system human
p38α MAPK [8] = experiment: p38α MAPK activation in C2C12 myoblasts; type: cell-based, mouse; conditions: highest concentration of Compound 1, dose-dependent
Summary of the method: (§1)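 C2C12 myoblasts (ATCC) were treated with test compound (0, 10, 25, 50 μM) overnight, serum-starved 4 h, lysed and immunoblotted. Antibodies: phospho-ERK1/2 Thr202/Tyr204, phospho-JNK Thr183/Tyr185, phospho-p38α Thr180/Tyr182, plus the matching total proteins. The pMAPK/MAPK ratio was quantified by direct fluorescence imaging. Four independent experiments; means ± SEM; two-tailed t-test.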

JNK [9] = experiment: JNK activation in C2C12 myoblasts; type: cell-based, mouse; conditions: highest concentration of Compound 1
Summary of the method: as §1

ERK1/2 [10] = experiment: ERK1/2 activation in C2C12 myoblasts; type: cell-based, mouse; conditions: even at the highest concentration
Summary of the method: as §1

C2C12 myoblasts [11] = experiment: C2C12 myoblast proliferation; type: cell-based, mouse; conditions: C2C12, 72 hr
C2C12 myoblasts [12] = experiment: C2C12 myoblast differentiation; type: cell-based, mouse; conditions: C2C12, 72 h
Summary of the method: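 C2C12 myoblasts were plated in growth medium, then switched to DMEM with 0.1% FBS, 5 μg/mL insulin and 5 μg/mL selenium, plus DMSO vehicle or test compound. Differentiation ran 72 hr. Cells were stained with MF20 antibody (myosin heavy chain) and DAPI. Fusion index = % of nuclei in myotubes with ≥2 nuclei over total nuclei, counted from ≥10 fields. Means ± SEM; two-tailed t-test.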

Smad2 = experiment: TGF-β1-mediated Smad2 phosphorylation in MEFs; type: cell-based, mouse; conditions: TGF-β1 1 ng/ml 10 minutes
p38α MAPK [13] = experiment: p38α MAPK phosphorylation in MEFs; type: cell-based, mouse
Summary of the method: (§2)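 Mouse embryo fibroblasts were derived from Mkp5+/+ and Mkp5−/− embryos (days 13-14) and spontaneously immortalized. Cells were treated with test compound overnight, serum-starved 4 h, then stimulated with TGF-β1 (1 ng/ml) for 10 min. Lysates were immunoblotted for phospho- and total MAPK, and the ratio was quantified by fluorescence imaging. 3-6 independent experiments; means ± SEM; t-test.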

JNK [14] = experiment: JNK phosphorylation in MEFs; type: cell-based, mouse
Summary of the method: as §2

ERK1/2 [15] = experiment: ERK1/2 phosphorylation in MEFs; type: cell-based, mouse; conditions: Mkp5−/− MEFs
Summary of the method: as §2

Solubility = type: physicochemical

O=C1/C(=C/c2ccccc2)C(NC2CCCCC2)c2ccccc21 (centres unmarked) [BCI]
relative potency MKP3 versus MKP1 (MKP3 and MKP1): relative equipotency

CSc1scc2c1-c1nc(SCC(=O)C(C)(C)C)ncc1CC2 [Compound 1, 3,3-dimethyl-1-((9-(methylthio)-5,6-dihydrothieno[3,4-h]quinazolin-2-yl)thio)butan-2-one]
IC50 (MKP5-CD [1]; IC50 against MKP5-CD, p38α MAPK phosphopeptide substrate): ~3.9 µM
extent of inhibition of MKP5-CD phosphatase activity (MKP5-CD [1]; p38α MAPK phosphopeptide): did not fully inhibit
IC50 (PTP-1B): > 100 µM
increase in IC50 for MKP3 relative to MKP5 (MKP3): at least 16 fold
increase in IC50 for MKP7 relative to MKP5 (MKP7): at least 16 fold
Ki (MKP5-CD [2]): 8.9 ± 2.2 µM
α (mixed-mechanism inhibition) (MKP5-CD [2]; full-length p38α MAPK substrate): ≈ 17.4
α (mixed mechanism of inhibition) (MKP5-CD [3]): 4.2
fold change of burst rate (k1) (MKP5-CD [4]; 20 and 40 μM Compound 1): 7 fold
burst rate (k1) in the presence of Compound 1 (MKP5-CD [4]; 20 and 40 μM Compound 1 (8.4 ± 0.2 s^−1 without)): 1.2 ± 0.02 s⁻¹
IC50 (MKP5 single mutant M431L): 99 µM
IC50 (MKP5 single mutant T432D): 61 µM
inhibition of MKP5 M431L/T432D double mutant [5]: nearly abolished inhibition
binding to and inhibition of Tyr435 mutants [6]: capable of binding to and inhibiting the activity of only the Y435W mutant
binding affinity for M431L, T432D and M431L/T432D mutants [7]: Concomitant reductions in the binding affinity
activation of p38α MAPK (p38α MAPK [8]): up to 4 fold
JNK activation (JNK [9]): up to 2 fold
activation of ERK1/2 (ERK1/2 [10]): did not alter the activation of ERK1/2
myoblast proliferation (BrdU-positive cells) (C2C12 myoblasts [11]): did not affect C2C12 myoblast proliferation
myoblast differentiation (myotube fusion index) (C2C12 myoblasts [12]): significantly increased
TGF-β1-mediated Smad2 phosphorylation (Smad2; Mkp5+/+ MEFs): inhibited TGF-β1-mediated Smad2 phosphorylation
TGF-β1-mediated Smad2 phosphorylation (Smad2; Mkp5−/− MEFs): failed to inhibit Smad2 phosphorylation further
phosphorylation of p38α MAPK (p38α MAPK [13]; Mkp5−/− MEFs): did not result in additional phosphorylation
phosphorylation of p38α MAPK (p38α MAPK [13]; wild type MEFs): dose-dependent increase
phosphorylation of JNK (JNK [14]; Mkp5−/− MEFs): did not result in additional phosphorylation
phosphorylation of JNK (JNK [14]; wild type MEFs): dose-dependent increase
ERK1/2 phosphorylation (ERK1/2 [15]): unaffected
solubility (Solubility): modest solubility
